Converted amounts (≈) assume the structure as drawn. The source made the active and inactive calls. No cut-off for these calls is given here.
How the values were obtained:
[1] = Selectivity index, ratio of TC50 for human HepG2(2.2.15) cells to IC50 for HBV infected in human HepG2(2.2.15) cells assessed as inhibition of viral DNA replication
Method in brief: (§1)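 Selectivity index computed as TC50 (MTS, HepG2 2.2.15, 3 days) divided by IC50 for HBsAg, HBeAg or virion DNA inhibition in the same cell line.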

Hepatitis B virus [2] = test: Antiviral activity against HBV infected in human HepG2(2.2.15) cells assessed as inhibition of surface antigen secretion by EIA; type: functional, organism-based
Method in brief: (§2)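 HepG2 2.2.15 cells (HepG2 stably carrying a head-to-tail HBV DNA dimer; MEM, 10% FBS, 37 °C, 5% CO2) treated with compound for 3 days; conditioned medium assayed for secreted HBsAg and HBeAg by enzyme immunoassay; mean and SD, n = 3; IC50 taken as 50% inhibitory concentration.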

[3] = Selectivity index, ratio of TC50 for human HepG2(2.2.15) cells to IC50 for HBV infected in human HepG2(2.2.15) cells assessed as inhibition of e antigen secretion; method in brief: as §1
Hepatitis B virus [4] = test: Antiviral activity against HBV infected in human HepG2(2.2.15) cells assessed as inhibition of viral DNA replication; type: functional, organism-based
Method in brief: (§3)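 Secreted virion DNA from HepG2 2.2.15 cells after 3 days of compound treatment; HBV DNA isolated from conditioned medium and quantified by SYBR Green real-time PCR (45 cycles, 95 °C 15 s / 58 °C 1 min); mean and SD, n = 3; IC50 as 50% inhibitory concentration.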

[5] = Cytotoxicity against human HepG2(2.2.15) cells; type: cell-based; details: read-out: TC50 (the source's name)
Method in brief: (§4)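 Cytotoxicity by MTS: HepG2 2.2.15 cells seeded at 4×10^4 cells/ml for 24 h, exposed to serial dilutions 2.5–160 µg/ml for 3 days; four replicates, viability expressed relative to untreated control; TC50 as 50% cytotoxic concentration.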

Hepatitis B virus [6] = test: Antiviral activity against HBV infected in human HepG2(2.2.15) cells assessed as inhibition of e antigen secretion by EIA; type: functional, organism-based; method in brief: as §2
[7] = Selectivity index, ratio of TC50 for human HepG2(2.2.15) cells to IC50 for HBV infected in human HepG2(2.2.15) cells assessed as inhibition of surface antigen secretion; method in brief: as §1
Huh-7 [8] = test: Inhibition of nuclear p65/p50 NF-kappaB protein expression in human HuH7 cells transfected with pHBV1.2 at 1 to 10 ug/ml after 2 days by Western blotting analysis; type: functional, cell-based
Method in brief: (§5)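 Huh7 transfected with pHBV1.2 for 2 days, treated 1, 5, 10 µg/ml for 2 further days; nuclear and cytoplasmic fractions by NE-PER; 25 µg protein immunoblotted for p65, p50, phospho-p65 (nuclear, PCNA control) and IκBα (cytoplasmic); three experiments.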

Hepatitis B virus [9] = test: Reduction of preS promoter activity in HBV infected in human HuH7 cells transfected with pPreS-Luc at 10 ug/ml after 24 hrs by luciferase reporter gene assay; type: functional, organism-based; details: Huh-7
Method in brief: (§6)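 Huh7 seeded in 24-well plates 24 h, cotransfected with viral promoter-luciferase construct (Core, S, preS or X; 1 µg/well) plus pHBV1.2 and pRL-SV40 (0.02 µg/well) in serum-free DMEM 24 h; then 2% FBS medium ± 10 µg/ml; firefly normalized to Renilla; n = 3.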

[10] = Cytotoxicity against HBV-transfected human HuH7 cells up to 160 ug/ml after 3 days by MTS assay; type: cell-based; details: huh-7, 72 h
Method in brief: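 Huh7 cells (DMEM, 10% FBS) transfected with HBV plasmid, seeded at 4×10^4 cells/ml for 24 h, treated with 2.5–160 µg/ml serial dilutions for 3 days; viability by MTS read-out, four replicates, relative to untreated control.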

Hepatitis B virus [11] = test: Antiviral activity against HBV transfected in human HuH7 cells assessed as reduction in HBcAg protein expression at 1 to 10 ug/ml after 2 days by immunoblot analysis relative to vehicle-treated control; type: functional, organism-based; details: Huh-7
Method in brief: (§7)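 Huh7 transfected with pHBV1.2 (Lipofectamine 2000, 2 days), then treated 1, 5, 10 µg/ml for 2 days; whole-cell RIPA lysates, 25 µg protein per lane SDS-PAGE, PVDF immunoblot for LHBsAg, SHBsAg, HBcAg with ECL detection; α-tubulin loading control; compared with vehicle.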

Huh-7 [12] = test: Antiviral activity against HBV infected in human HuH7 cells transfected with pHBV1.2/p65 expression plasmid at 10 ug/ml after 2 days by RT-PCR analysis; type: functional, cell-based
Method in brief: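 Huh7 cells cotransfected with pHBV1.2 plus 0.5 or 2.5 µg pCMV-p65 (or empty vector) for 2 days, then exposed to 10 µg/ml for 2 more days; secreted viral particle DNA quantified by real-time PCR; n = 3.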

[13] = Cytotoxicity against human HepG2(2.2.15) cells at >20 ug/ml after 3 days by MTS assay; type: cell-based; details: hepg2 2.2.15, 72 h; method in brief: as §4
Hepatitis B virus [14] = test: Inhibition of ISRE promoter activity in HBV infected in human HuH7 cells transfected with pISRE-Luc at 10 ug/ml after 24 hrs by luciferase reporter gene assay; type: functional, organism-based; details: Huh-7
Method in brief: (§8)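 Huh7 in 24-well plates transfected with pAP1-, pAP2-, pNF-κB- or pISRE-Luc plus pRL-SV40 for 24 h, then treated ± 10 µg/ml; dual-luciferase read-out normalized to Renilla; mean and SD, n = 3.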

Huh-7 [15] = test: Reduction of phosphorylated p65 NF-kappaB level in human HuH7 cells transfected with pHBV1.2 at 1 to 10 ug/ml after 2 days by Western blotting analysis; type: functional, cell-based; method in brief: as §5
Hepatitis B virus [16] = test: Antiviral activity against HBV infected in human HepG2(2.2.15) cells assessed as inhibition of viral DNA replication by RT-PCR analysis; type: functional, organism-based; method in brief: as §3
Hepatitis B virus [17] = test: Antiviral activity against HBV transfected in human HuH7 cells assessed as reduction in LHBsAg protein expression at 1 to 10 ug/ml after 2 days by immunoblot analysis relative to vehicle-treated control; type: functional, organism-based; details: Huh-7; method in brief: as §7
Hepatitis B virus [18] = test: Inhibition of AP-2 promoter activity in HBV infected in human HuH7 cells transfected with pAP2-Luc at 10 ug/ml after 24 hrs by luciferase reporter gene assay; type: functional, organism-based; details: Huh-7; method in brief: as §8
Hepatitis B virus [19] = test: Antiviral activity against HBV transfected in human HuH7 cells assessed as reduction in viral DNA replication after 2 days by Southern blot analysis; type: functional, organism-based; details: Huh-7
Method in brief: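 Intracellular encapsidated HBV DNA from core particles of pHBV1.2-transfected Huh7 cells treated 2 days; 1.0% agarose, Southern blot with DIG-labeled full-length HBV probe; lamivudine-treated cells as comparison.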

Hepatitis B virus [20] = test: Antiviral activity against HBV transfected in human HuH7 cells assessed as reduction in precore/pregenomic RNA level at 1 to 10 ug/ml after 2 days by Northern blot analysis; type: functional, organism-based; details: Huh-7
Method in brief: (§9)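 pHBV1.2-transfected Huh7 (cotransfected pCMV-β for efficiency) treated 1, 5, 10 µg/ml for 2 days; 5 µg total RNA on 1.0% agarose, Northern blot with whole HBV genome probe; GAPDH RNA loading control, β-gal for transfection efficiency.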

Hepatitis B virus [21] = test: Antiviral activity against HBV infected in human HepG2(2.2.15) cells assessed as inhibition of surface antigen secretion after 3 days by EIA; type: functional, organism-based; method in brief: as §2
Hepatitis B virus [22] = test: Antiviral activity against HBV transfected in human HuH7 cells assessed as reduction in major S/preS RNA level at 1 to 10 ug/ml after 2 days by Northern blot analysis; type: functional, organism-based; details: Huh-7; method in brief: as §9
Hepatitis B virus [23] = test: Reduction of S promoter activity in HBV infected in human HuH7 cells transfected with pS-Luc at 10 ug/ml after 24 hrs by luciferase reporter gene assay; type: functional, organism-based; details: Huh-7; method in brief: as §6
Hepatitis B virus [24] = test: Antiviral activity against HBV transfected in human HuH7 cells assessed as reduction in SHBsAg protein expression at 1 to 10 ug/ml after 2 days by immunoblot analysis relative to vehicle-treated control; type: functional, organism-based; details: Huh-7; method in brief: as §7
Huh-7 [25] = test: Reduction in NF-kappaB binding to consensus DNA-binding sequence in human HuH7 cells transfected with pHBV1.2 by ESMA analysis; type: functional, cell-based
Hepatitis B virus [26] = test: Antiviral activity against HBV infected in human HepG2(2.2.15) cells assessed as inhibition of e antigen secretion after 3 days by EIA; type: functional, organism-based; method in brief: as §2
Hepatitis B virus [27] = test: Upregulation of AP-1 promoter activity in HBV infected in human HuH7 cells transfected with pAP1-Luc at 10 ug/ml after 24 hrs by luciferase reporter gene assay; type: functional, organism-based; details: Huh-7; method in brief: as §8
[28] = Upregulation of cytoplasmic IkappaBalpha level in human HuH7 cells transfected with pHBV1.2 at 1 to 10 ug/ml after 2 days by Western blotting analysis; type: functional, cell-based; details: Huh-7; method in brief: as §5
Hepatitis B virus [29] = test: Inhibition of Core promoter activity in HBV infected in human HuH7 cells transfected with pCore-Luc at 10 ug/ml after 24 hrs by luciferase reporter gene assay; type: functional, organism-based; details: Huh-7; method in brief: as §6
Hepatitis B virus [30] = test: Inhibition of NF-kappaB promoter activity in HBV infected in human HuH7 cells transfected with pNF-kappaB-Luc at 10 ug/ml after 24 hrs by luciferase reporter gene assay; type: functional, organism-based; details: Huh-7; method in brief: as §8

CCc1ccc(C(=O)N[C@]2(C)CCC[C@@]3(C)[C@@H]4CC[C@@]5(C)C[C@]4(CC[C@@H]32)CC5=O)cc1
Selectivity Index [1]: 1.89 | IC50 (Hepatitis B virus [2]): 5.57 µg/mL (≈ 13.2 µM) | Selectivity Index [3]: 2.87 | IC50 (Hepatitis B virus [4]): 11.2 µg/mL (≈ 26.6 µM) | CC50 [5]: 21.2 µg/mL (≈ 50.3 µM) | IC50 (Hepatitis B virus [6]): 7.38 µg/mL (≈ 17.5 µM) | Selectivity Index [7]: 3.8

COc1ccc(C(=O)N[C@]2(C)CCC[C@@]3(C)[C@@H]4CC[C@@]5(C)C[C@]4(CC[C@@H]32)CC5=O)cc1
IC50 (Hepatitis B virus [2]): 18.8 µg/mL (≈ 44.3 µM) | CC50 [5]: 22.4 µg/mL (≈ 53 µM) | Selectivity Index [7]: 1.2

CCCC(=O)N[C@]1(C)CCC[C@@]2(C)[C@@H]3CC[C@@]4(C)C[C@]3(CC[C@@H]21)CC4=O
inhibition (Huh-7 [8]): Active | Activity (Hepatitis B virus [9]): Active | Activity [10]: Non-toxic | Activity (Hepatitis B virus [11]): Active | Activity (Huh-7 [12]): inactive | Activity [13]: Toxic | inhibition (Hepatitis B virus [14]): inactive | Activity (Huh-7 [15]): Active | inhibition (Hepatitis B virus [16]): Dose-dependent effect | Activity (Hepatitis B virus [17]): Active | Selectivity Index [1]: 11.41 | inhibition (Hepatitis B virus [18]): inactive | Activity (Hepatitis B virus [19]): Dose-dependent effect | IC50 (Hepatitis B virus [2]): 10.4 µg/mL (≈ 28.8 µM) | Activity (Hepatitis B virus [20]): Active | Selectivity Index [3]: 5.89 | inhibition (Hepatitis B virus [21]): Dose-dependent effect | Activity (Hepatitis B virus [22]): Active | Activity (Hepatitis B virus [23]): Active | Activity (Hepatitis B virus [24]): Active | IC50 (Hepatitis B virus [4]): 5.76 µg/mL (≈ 16 µM) | CC50 [5]: 65.7 µg/mL (≈ 183 µM) | Activity (Huh-7 [25]): Dose-dependent effect | IC50 (Hepatitis B virus [6]): 11.2 µg/mL (≈ 31 µM) | inhibition (Hepatitis B virus [26]): Dose-dependent effect | Selectivity Index [7]: 6.34 | Activity (Hepatitis B virus [27]): Active | Activity [28]: Active | inhibition (Hepatitis B virus [29]): inactive | inhibition (Hepatitis B virus [30]): Active

Cc1ccc(C(=O)N[C@]2(C)CCC[C@@]3(C)[C@@H]4CC[C@@]5(C)C[C@]4(CC[C@@H]32)CC5=O)cc1
CC50 [5]: 18.9 µg/mL (≈ 46.5 µM)

C[C@@]12CC[C@@H]3[C@@](CC[C@H]4[C@@]3(C)CCC[C@@]4(C)NC(=O)c3ccc(I)cc3)(CC1=O)C2
CC50 [5]: 10.5 µg/mL (≈ 20.3 µM)

O=c1[nH]cc(F)c(=O)[nH]1 [FLUOROURACIL]
CC50 [5]: 6.12 µg/mL (≈ 47 µM)

C[C@@]12CC[C@@H]3[C@@](CC[C@H]4[C@@]3(C)CCC[C@@]4(C)NC(=O)c3ccc(C#N)cc3)(CC1=O)C2
IC50 (Hepatitis B virus [2]): 8.45 µg/mL (≈ 20.2 µM) | CC50 [5]: 10.8 µg/mL (≈ 25.8 µM) | Selectivity Index [7]: 1.28
